From ChEMBL document CHEMBL1828629, “Identification of a non-phosphorylated, cell permeable, small molecule ligand for the Stat3 SH2 domain” (Bioorg Med Chem Lett, 2011)
The source made the active and inactive calls. The calls are words filed in the database; no cut-off is given here.

Tests used:
DU-145 = experiment: Cytotoxicity against human DU145 cells after 72 hrs by MTS assay; type: functional, cell-based; settings: DU-145, 72 h
[1] = Lipophilicity, log P of the compound; type: physicochemical; settings: octanol/water
[2] = Cytotoxicity against human MDA468 cells after 72 hrs by MTS assay; type: functional, cell-based; settings: MDA-MB-468, 72 h
[3] = Cytotoxicity against human JJN-3 cells after 72 hrs by MTS assay; type: functional, cell-based; settings: JJN-3, 72 h
[4] = Solubility of the compound in water; type: physicochemical; settings: buffer
[5] = biological target: T1, Signal transducer and activator of transcription 3 (Mus musculus, UniProt P42227); experiment: Inhibition of STAT3 in mouse NIH3T3/vSrc nuclear extract assessed as disruption of the Stat3-DNA complex pre-incubated for 30 mins by EMSA analysis
T1 sequence (P42227 whole entry): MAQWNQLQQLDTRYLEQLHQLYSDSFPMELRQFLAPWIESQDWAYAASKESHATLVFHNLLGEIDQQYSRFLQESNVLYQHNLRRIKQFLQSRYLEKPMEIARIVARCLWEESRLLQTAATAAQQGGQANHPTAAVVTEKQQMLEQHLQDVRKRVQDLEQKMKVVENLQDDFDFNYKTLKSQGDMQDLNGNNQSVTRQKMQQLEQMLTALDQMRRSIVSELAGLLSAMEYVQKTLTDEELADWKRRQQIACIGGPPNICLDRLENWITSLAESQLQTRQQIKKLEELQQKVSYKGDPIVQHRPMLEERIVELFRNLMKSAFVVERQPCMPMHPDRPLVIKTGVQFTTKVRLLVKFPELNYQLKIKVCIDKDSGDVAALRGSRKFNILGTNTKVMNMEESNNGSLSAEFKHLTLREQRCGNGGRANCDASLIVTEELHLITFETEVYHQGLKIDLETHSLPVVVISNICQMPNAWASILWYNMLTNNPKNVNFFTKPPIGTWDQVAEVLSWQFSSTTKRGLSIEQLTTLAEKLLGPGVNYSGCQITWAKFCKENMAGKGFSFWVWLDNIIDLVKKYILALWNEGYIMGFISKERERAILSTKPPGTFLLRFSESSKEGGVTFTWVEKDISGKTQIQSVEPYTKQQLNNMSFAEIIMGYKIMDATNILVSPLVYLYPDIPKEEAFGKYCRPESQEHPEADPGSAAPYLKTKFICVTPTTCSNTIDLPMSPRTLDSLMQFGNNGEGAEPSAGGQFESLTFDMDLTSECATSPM
Method in brief: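 NIH3T3/vSrc nuclear extracts were pre-incubated with a range of compound concentrations for 30 min at room temperature. They were then incubated with 32P-labelled hSIE probe (c-fos m67 variant) for 30 min at 30 °C and resolved by EMSA. Stat3 DNA-binding bands were quantified as percent of control, and IC50 was derived from those plots.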

[6] = biological target: T2, Signal transducer and activator of transcription 3 (Homo sapiens, UniProt P40763); experiment: Inhibition of STAT3 using fluorescent probe 5-carboxyfluorescein-GpYLPQTV-NH2 after 15 mins by fluorescence polarisation assay
T2 sequence (P40763 whole entry): as the sequence (P42227 whole entry) above, with D760E counted along it

[7] = biological target: T2, Signal transducer and activator of transcription 3; settings: JJN3, 20 uM
[8] = biological target: T2, Signal transducer and activator of transcription 3; settings: MDA-MB-468, 20 uM
[9] = biological target: T2, Signal transducer and activator of transcription 3; settings: JJN3, 20 uM; remark: listed apart in the source
[10] = biological target: T2, Signal transducer and activator of transcription 3; settings: JJN-3, 20 uM
[11] = biological target: T2, Signal transducer and activator of transcription 3; settings: MDA-MB-468, 20 uM; remark: listed apart in the source
[12] = biological target: T2, Signal transducer and activator of transcription 3; settings: JJN3, 20 uM; remark: listed apart in the source
[13] = biological target: T2, Signal transducer and activator of transcription 3; settings: MDA-MB-468, 20 uM; remark: listed apart in the source
[14] = biological target: T2, Signal transducer and activator of transcription 3; settings: MDA-MB-468, 20 uM; remark: listed apart in the source
[15] = Inhibition of mouse STAT5 using fluorescent probe 5-carboxyfluorescein-GpYLPQTV-NH2 after 30 mins by fluorescence polarisation assay
[16] = biological target: T2, Signal transducer and activator of transcription 3; experiment: Inhibition of STAT3 phosphorylation in human JJN-3 cells at 100 uM after 24 hrs by Western blotting; type: cell-based
Method in brief: (§1)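 Intact MDA-468 or JJN3 cells were treated for 24 h, with DMSO as the untreated control. Cells were lysed in Tris-HCl/EDTA/1% NP-40/150 mM NaCl for 30 min on ice, freeze-thawed once at −80 °C and centrifuged at 12000g for 15 min. Whole-cell lysates were run on 6.5–15% SDS-PAGE and immunoblotted for pY705Stat3 and total Stat3.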

[17] = biological target: T3, Signal transducer and activator of transcription 1 (Mus musculus, UniProt P42225); experiment: Inhibition of mouse STAT1 using fluorescent probe 5-carboxyfluorescein-GpYLPQTV-NH2 after 30 mins by fluorescence polarisation assay
T3 sequence (P42225 whole entry): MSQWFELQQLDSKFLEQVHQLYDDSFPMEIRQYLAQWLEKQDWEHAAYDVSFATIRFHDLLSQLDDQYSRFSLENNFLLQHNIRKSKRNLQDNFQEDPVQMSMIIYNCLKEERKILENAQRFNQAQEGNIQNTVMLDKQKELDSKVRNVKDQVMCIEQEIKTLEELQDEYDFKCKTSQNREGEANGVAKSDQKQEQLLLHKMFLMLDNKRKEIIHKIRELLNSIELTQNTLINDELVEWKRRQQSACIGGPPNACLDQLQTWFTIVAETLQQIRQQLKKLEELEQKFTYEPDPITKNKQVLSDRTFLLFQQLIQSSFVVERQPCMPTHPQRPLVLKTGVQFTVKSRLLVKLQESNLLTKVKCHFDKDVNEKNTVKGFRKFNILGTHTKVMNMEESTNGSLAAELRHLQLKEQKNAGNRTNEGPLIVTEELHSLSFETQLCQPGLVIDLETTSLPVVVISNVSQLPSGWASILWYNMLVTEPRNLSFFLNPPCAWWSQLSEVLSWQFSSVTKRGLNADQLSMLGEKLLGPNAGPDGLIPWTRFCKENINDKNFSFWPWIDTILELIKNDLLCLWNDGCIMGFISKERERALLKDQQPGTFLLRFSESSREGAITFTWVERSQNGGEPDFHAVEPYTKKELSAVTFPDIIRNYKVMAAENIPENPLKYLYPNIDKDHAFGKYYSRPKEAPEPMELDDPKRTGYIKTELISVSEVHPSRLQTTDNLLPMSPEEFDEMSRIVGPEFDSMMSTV

[18] = biological target: T1, Signal transducer and activator of transcription 3; experiment: Inhibition of mouse STAT3 SH2 domain using fluorescent probe 5-carboxyfluorescein-GpYLPQTV-NH2 after 30 mins by fluorescence polarisation assay
[19] = biological target: T2, Signal transducer and activator of transcription 3; experiment: Inhibition of STAT3 phosphorylation in human MDA468 cells at 100 uM after 24 hrs by Western blotting; type: cell-based; settings: MDA-MB-468; method in brief: as §1

For `CN(CC(=O)N(Cc1ccc(C2CCCCC2)cc1)c1ccc(C(=O)O)c(O)c1)S(=O)(=O)c1cccc2ccccc12`, which EC50 (DU-145) is on record?
Its EC50 is 74.5 µM.

And the logP [1]?
Its logP is 5.95.

And the EC50 [2]?
Its EC50 is 46.5 µM.

And the EC50 [3]?
The EC50 was 106 µM.

And the solubility [4]?
Its solubility is “Insoluble”.

What does the source list for `CN(CC(=O)N(Cc1ccc(C2CCCCC2)cc1)c1ccc(C(=O)O)c(O)c1)S(=O)(=O)c1cn(C)cn1`?
IC50 [5]: > 300 µM; Ki [6]: > 100 µM

For `COc1ccc(S(=O)(=O)N(C)CC(=O)N(Cc2ccc(C3CCCCC3)cc2)c2ccc(C(=O)O)c(O)c2)cc1`, which IC50 [5] is on record?
The IC50 was 67.4 µM.

What does the source list for `CN(CC(=O)N(Cc1ccc(C2CCCCC2)cc1)c1ccc(C(=O)O)c(O)c1)S(=O)(=O)c1c(F)c(F)c(F)c(F)c1F`?
inhibition [7]: Active; inhibition [8]: Active; inhibition [9]: Active; inhibition [10]: Active; inhibition [11]: Active; EC50 [3]: 16.7 µM; solubility [4]: soluble; inhibition [12]: Active; inhibition [13]: Active; inhibition [14]: Active

With `CN(CC(=O)N(Cc1ccc(C2CCCCC2)cc1)c1ccc(C(=O)O)c(O)c1)S(=O)(=O)c1ccc(-c2ccccc2)cc1` as the molecule, how does the IC50 [5] read?
Its IC50 is 65.4 µM.

And the Ki [6]?
Its Ki is 6.2 µM.

Which results are given for `Cc1ccc(S(=O)(=O)N(C)CC(=O)N(Cc2ccc(C3CCCCC3)cc2)c2ccc(C(=O)O)c(O)c2)cc1`?
Ki [15]: > 25 µM; inhibition [16]: Active; Ki [17]: > 25 µM; Ki [18]: 15 µM; inhibition [19]: Active

For `CN(CC(=O)N(Cc1ccc(C2CCCCC2)cc1)c1ccc(C(=O)O)c(O)c1)S(=O)(=O)c1ccc(F)cc1`, which IC50 [5] is on record?
Its IC50 is over 300 µM.
